Source: PubChem
Only some compounds are listed: those with a hit (about 0.77% of all), similar ones and a draw of the others.
Furin inhibitor: inhibitors of human furin | P09958 | hit rate 0.061% among 220,000 | inhibition, % at 20 µM or 30 µM | AID 463115 | purified furin, fluorogenic substrate cleavage; in the data active = inhibition above about 25%
ABCB1 inh: blocks JC-1 efflux by human ABCB1 transporter | P08183 | CCRF-Adr cells, flow cytometry | inhibition, % at 6.6 µM | hit rate 0.067% among 190,000; in the data active = inhibition above about 40%;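 note: 0% = vehicle and 100% = reference inhibitor; higher value means more JC-1 retained so stronger ABCB1 efflux block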
Rad51 HR inh: Rad51 (human) homologous recombination inhibition; hRad51 DNA strand exchange, fluorescence dequenching; hit rate 0.085% among 200,000; inhibition, % at 10 µM; Q06609;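 active = inhibition above 40% at the single screening dose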;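 note: 0% = DMSO control wells and 100% = blanks with heterologous ssDNA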
Target sequence (Q06609 whole entry, looked up): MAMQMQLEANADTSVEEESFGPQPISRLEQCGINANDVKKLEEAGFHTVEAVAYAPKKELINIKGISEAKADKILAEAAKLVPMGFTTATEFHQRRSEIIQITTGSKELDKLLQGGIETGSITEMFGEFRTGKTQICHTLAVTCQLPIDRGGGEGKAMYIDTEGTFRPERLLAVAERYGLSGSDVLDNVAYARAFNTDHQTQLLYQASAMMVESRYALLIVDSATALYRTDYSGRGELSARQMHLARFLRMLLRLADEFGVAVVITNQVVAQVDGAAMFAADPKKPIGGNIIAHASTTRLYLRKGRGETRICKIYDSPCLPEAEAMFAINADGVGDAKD
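material = hRad51 filaments on single-stranded DNA | reagent = Donor/quencher-labelled 47-bp dsDNA substrate | compound = 10 µM final, single point | schedule = strand-exchange reaction 15 min at room temperature | measured by = fluorescein emission 520 nm, excitation 485 nm | read-out basis = % inhibition versus plate control and blank means | benchmarks = plate controls and plate blanks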
HMGR II inh: inhibitors of class II HMG-CoA reductase from Enterococcus faecalis; AID 1066; inhibition, % at 10 µM; purified E. faecalis HMGR, NADPH absorbance 340 nm kinetic; hit rate 0.41% among 190,000;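 active = inhibition above a set limit, the median over all tested compounds plus 3 SD, cut at about 9.5% in these data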;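 note: enzyme runs in reverse so mevalonate oxidation gives rising NADPH absorbance; 0% = complete reaction with DMSO and 100% = background rate lacking mevalonate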
ABCG2 block: inhibitors of human ABCG2 transporter, ABCB1 counter-screen; Q9UNQ0; IgMXP3 cells, JC-1 efflux, flow cytometry; inhibition, % at 6.6 µM; hit rate 0.1% among 190,000; AID 1325;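 active = inhibition above 80%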;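 note: 0% = DMSO and 100% = nicardipine control wells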
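Test system: IgMXP3 (ABCG2) plus far-red-tagged CCRF-Adr (ABCB1) cells / Amount: 3 million cells/mL in well / Reagent: JC-1 transporter substrate / Timing: 10 min compound exposure, 25 °C / Signal: flow cytometry, 530 nm JC-1 signal / Read-out: percent efflux inhibition, scaled nicardipine 100% to DMSO 0% / Benchmarks: nicardipine as high control, DMSO as low control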
PERK inhibitor: blocks human PERK kinase. hit rate 0.17% among 220,000. CHO PERK-DD fusion, SEAP luminescence translation reporter. inhibition, % at 5.6 µM. Q9NZJ5;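 active = inhibition above the mean inhibition of all tested compounds plus 3 SD, set separately per screening campaign, cut at about 2.9% in these data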;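 note: PERK kinase domain activated by AP20187 dimerizer at 100 nM; 0% = DMSO with dimerizer and 100% = rapamycin at 8.4 µM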
Numbers without * were called inactive; x = not tested or not shown.

SMILES	Furin inhibitor	ABCB1 inh	Rad51 HR inh	HMGR II inh	ABCG2 block	PERK inhibitor
Cc1cc(NC(=O)c2cccc([N+](=O)[O-])c2)n(-c2ccccc2)n1	-15	0	-5	1	2	0
COCCN1C(=O)/C(=C/c2ccc(N3CCCC3)cc2C)SC1=S	-9	67*	30	-8	91*	1
O=C(NCC1CCCO1)/C(=C\c1cccc([N+](=O)[O-])c1)NC(=O)c1ccccc1 (stereo not given)	-22	0	10	-4	3	0
COc1ccc(-c2nc(CN3CCCCC3c3cccnc3)c(C)o2)c(F)c1 (stereo not given)	-27	2	-2	16*	4	0
O=C(O)c1cccc(Oc2ccc([N+](=O)[O-])cc2)c1	12	x	2	-7	x	-1
O=C(NCC(=O)N(Cc1cccs1)C(C(=O)NC1CCCC1)c1ccncc1)c1ccco1 (stereo not given)	-22	0	-5	33*	0	0
Cc1nc2ccccc2n1CC(O)COc1ccc(Br)cc1 (stereo not given)	-19	0	-2	1	4	0
CSc1nc(O)c(/C=C2\C=Nc3ccccc32)[nH]1	-9	-1	-4	-2	-5	0
COc1ccc(NC(=O)Cn2c(=O)n(-c3ccc(OC)cc3OC)c(=O)c3c(C)c(C)sc32)cc1	-3	2	-1	-1	-1	-1
Cc1ccc(N(CC(=O)N2CCOCC2)S(=O)(=O)c2ccccc2)cc1	-7	1	-5	12*	2	0
COc1ccc(NC(=O)c2ccc3c(c2)n(C)c(=O)n3C)cc1	-17	2	-7	21*	10	-1
COC(=O)c1[nH]c2cc(OC)ccc2c1NC(=O)CCN1CCCCC1	34*	0	5	-2	0	1
O=C(NNC(=O)C1CCN(S(=O)(=O)c2ccc(Cl)cc2)CC1)c1ccc(Cl)cc1	-18	1	0	0	2	0
O=C(O)CSc1nnc(CSc2nc3ccccc3s2)n1-c1ccccc1	-31	0	3	11*	0	1
O=C(Nc1cccc([N+](=O)[O-])c1)Nc1cccs1	-14	-1	11	-8	15	1
Cc1ccc(NC2=NCC(=O)N2Cc2cccs2)cc1C	-25	0	34	-2	12	1
O=C(Nc1ccc2c(c1)C(=O)N(CC1CCCO1)C2=O)c1ccccc1Br (stereo not given)	-18	0	4	12*	1	1
O=C(COc1ccccc1[N+](=O)[O-])N/N=C/c1ccc(O)c([N+](=O)[O-])c1	-29	0	5	2	7	1
NC(=O)C1(N2CCCCC2)CCN(C(=S)Nc2ccc(F)c(Cl)c2)CC1	-36	0	x	1	2	2
Cc1ccccc1NC(=O)C1CCC(C)(C(=O)O)C1(C)C (stereo not given)	-15	0	1	-1	0	0
CN(C)CCCNC(=O)c1cc(C(=O)C2CCCCC2)c[nH]1	-24	1	5	17*	1	1
O=C(Cn1nnc(-c2ccccc2F)n1)NCc1ccco1	-26	0	44*	-5	5	3
CCOc1ccc(C2C(C#N)=C(N)Oc3cc(C)oc(=O)c32)cc1 (stereo not given)	-22	0	-3	16*	0	1
CCOC(=O)c1c(CN(CC)CC)oc2ccc(OC)cc12	-9	0	0	12*	-1	0
CCN1C(=O)C(C(=O)c2ccccc2)SC1=S (stereo not given)	-19	0	x	-1	0	1
SMILES	Furin inhibitor	ABCB1 inh	Rad51 HR inh	HMGR II inh	ABCG2 block	PERK inhibitor
COc1ccc(OC)c(Cc2nnc(CCC(=O)NC(C3CC3)C3CC3)o2)c1	-22	0	-4	-2	1	0
COc1cccc(/C=C/C(=O)c2cccc([N+](=O)[O-])c2)c1	-13	0	-35	-2	20	2
CC(=O)C1C(c2ccccc2)c2c(noc2C)CC1(C)O (stereo not given)	19	x	x	x	x	3.2*
Cc1nc(SCc2ccc(O)c([N+](=O)[O-])c2)n[nH]1	31*	1	x	-5	12	1
Cc1ccc(NC(=S)NNC(=O)c2ccco2)cc1	-21	1	-2	2	2	0
O=C1S/C(=C\c2ccc(N3CCOCC3)o2)C(=O)N1Cc1c(F)cccc1Cl	-22	8	-461	2	132*	0
COc1ccc(C(=O)Nc2ccc(C(F)(F)F)n(C)c2=O)cc1	-12	1	-6	11*	10	1
COc1cc(NC(=S)N2CCN(c3ccccn3)CC2)cc(OC)c1	-17	0	-4	-1	11	0
COc1cccc(NC(=S)/C(=C(\[O-])c2ccc(OC(F)F)cc2)[n+]2ccccc2)c1	-17	0	-1	11*	3	1
CC12CCC(C(=O)NCc3ccc4c(c3)OCO4)(C(=O)C1=O)C2(C)C (stereo not given)	-11	1	-10	-2	1	2
CC(=O)OC1CC(c2cc(C(C)(C)C)c(O)c(C(C)(C)C)c2)=NO1 (stereo not given)	-11	x	x	x	x	1
CC(C)(C)[C@H]1C=C(C(=O)N2CCN(Cc3ccc4c(c3)OCO4)CC2)O[C@@H](OCc2ccc(CO)cc2)C1	-29	2	7	19*	2	1
Cc1cc(C)nc(N/N=C2/CCCC/C2=C\c2ccccc2)n1	-7	0	1	14*	0	0
COC(=O)[C@H](Cc1ccccc1)NC(=O)O[C@@H]1C(=O)c2cc(Br)ccc2O[C@H]1c1cccc(OC)c1	-21	2	x	11*	11	0
CCc1cccc(CC)c1NC(=O)COn1nnc2ccc(C(F)(F)F)cc21	-11	-1	13	-3	-3	0
COc1ccc(C2c3c(n[nH]c3C)CC(C)(O)C2C(C)=O)cc1OC (stereo not given)	-21	1	3	2	-2	0
CCC(C)N(C)C1CCN(C(=S)Nc2cccc(SC)c2)CC1 (stereo not given)	-8	1	x	-6	2	1
Cn1nc(C(F)(F)F)c(C(=O)Nc2ccc(C(F)(F)F)cc2)c1Cl	-20	0	-1	-7	9	0
CCCCC(=O)Nc1nnc(C2=COCCO2)o1	-25	0	3	18*	0	2
CC1(C)CC(=O)c2sc(NC(=O)c3ccccc3)nc2C1	-19	-1	4	-1	7	2
CC1(C)CC(C)(c2ccc(O)cc2O)N(c2ccc3ccccc3c2)C(=S)N1 (stereo not given)	-18	-1	2	6	-1	1
O=C(Cn1cccc1C(=O)c1ccccc1)NCc1ccco1	-13	1	-5	14*	7	1
Cn1cc(CN2CCN(c3ncccn3)CC2)c(-c2cccc(Cl)c2)n1	-17	0	-1	9.6*	0	0
CCNc1ccc(P(=O)(c2ccccc2)c2ccccc2)cc1	-13	0	-5	-12	-1	-1
O=S1(=O)N=C(Oc2ccccc2)c2ccccc21	-14	0	-1	1	12	2.9*
